Assay outcomes (PubChem BioAssay)
FID counter – fluorescent intercalator displacement, NS3 helicase counter-screen | 290,000 compounds, 0.17% hits | DNA fluorescent intercalator displacement, fluorescence | inhibition, % at 7.9 µM; in the data active means inhibition above about 37%;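 further: higher means more ethidium bromide displaced from hairpin DNA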
MEKK2 WT-MEK5 – raises or lowers MEK5 binding to wildtype human MEKK2 PB1 domain. bead flow cytometry, Alexa488-MEK5 binding to MEKK2 WT; actives lie on both sides. binding response (% of control), % at 10 µM. 290,000 compounds, 1.1% hits. AID 1531; in the data active means binding response below about 67% or above about 130%
MEKK2 mut-MEK5 – signal of MEK5 binding to mutant human MEKK2 PB1 domain; bead flow cytometry, Alexa488-MEK5 binding to MEKK2 mutant; percent response, % at 10 µM; 290,000 compounds, 0.35% hits; AID 1530; in the data active means percent response above about 24%, passing the limit was not always enough
MEKK3 PB1 HTS – MEKK3-MEK5 PB1 interaction, increase or decrease. binding response (% of control), % at 10 µM. bead-based flow cytometry, Alexa488-MEK5 binding to MEKK3; actives lie on both sides; 0 = blocked by unlabeled MEK5, 100 = vehicle. 290,000 compounds, 1.4% hits. AID 1529. Q99759;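 active means binding response more than 3 SD above or below the average of its plate-row segment, actives on both sides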;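 further: Alexa488 bead fluorescence after subtracting the streptavidin-only scavenger bead signal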
Target sequence (Q99759 whole entry, looked up): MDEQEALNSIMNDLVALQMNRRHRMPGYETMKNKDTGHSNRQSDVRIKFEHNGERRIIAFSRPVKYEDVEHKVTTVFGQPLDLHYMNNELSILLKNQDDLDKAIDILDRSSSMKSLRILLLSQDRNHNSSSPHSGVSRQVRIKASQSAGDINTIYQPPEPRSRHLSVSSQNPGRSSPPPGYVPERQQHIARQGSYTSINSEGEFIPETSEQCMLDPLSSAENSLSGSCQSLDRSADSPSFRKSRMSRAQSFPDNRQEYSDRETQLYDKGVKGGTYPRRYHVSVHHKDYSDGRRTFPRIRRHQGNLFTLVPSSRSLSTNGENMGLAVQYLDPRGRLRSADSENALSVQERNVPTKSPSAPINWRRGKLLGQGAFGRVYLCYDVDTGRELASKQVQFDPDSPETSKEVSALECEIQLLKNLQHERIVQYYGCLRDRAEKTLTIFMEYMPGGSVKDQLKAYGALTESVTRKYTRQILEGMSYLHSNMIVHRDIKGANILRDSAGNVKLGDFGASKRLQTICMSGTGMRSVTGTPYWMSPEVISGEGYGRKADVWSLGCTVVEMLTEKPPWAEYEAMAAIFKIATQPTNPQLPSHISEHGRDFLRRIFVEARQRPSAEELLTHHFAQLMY
NS3 helicase inh – HCV NS3 helicase inhibition | NS3 helicase DNA unwinding, Cy5 molecular beacon fluorescence | 290,000 compounds, 0.56% hits | inhibition, % at 10.9 µM;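 active means inhibition above the mean of all tested compounds plus 3 SD, set per campaign, cut at about 35% in these data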
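Test system: hepatitis C virus NS3 helicase domain fragment enzyme. Also added: annealed dual-labelled DNA beacon duplex, ATP-started. Timing: 60 min unwinding reaction at 25 °C after ATP addition. Technique: Cy5 fluorescence. Measure: % inhibition of unwinding.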
T cruzi inh – blocks replication of Trypanosoma cruzi; T. cruzi beta-gal in NIH3T3, luminescence, 90 h; inhibition, % (no concentration beside the values); 300,000 compounds, 1.4% hits; AID 1885;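 active means mean inhibition across valid replicates above about 55%, limit read from the data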;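 further: signal also drops with host cell toxicity which is not excluded here; higher percent means less beta-gal luminescence so fewer parasites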
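System: NIH/3T3 fibroblasts plus reporter T. cruzi. Medium: DMEM plus 2% FBS. Probe or stimulus: 5000 reporter trypomastigotes per well. Compound: single 50 nL compound addition per well in DMSO. Incubation: co-culture of at least 90 h after 3 h attachment. Detection: GalScreen β-gal luminescence, detergent lysis, 60 min. Evaluation: parasite load inhibition, %.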
MEKK2wt confirm – raises or lowers MEK5 binding to wildtype human MEKK2, retest; shares compounds with MEKK3 PB1 HTS; bead flow cytometry, Alexa488-MEK5 binding to MEKK2 WT; actives lie on both sides; binding response (% of control), % at 10 µM; 5,900 compounds, 2.4% hits; in the data active means binding response below about 16% or above about 210%; inactive means in between
MEKK2mut-MEK5 – signal of MEK5 binding to mutant human MEKK2, retest | shares compounds with MEKK3 PB1 HTS | bead flow cytometry, Alexa488-MEK5 binding to MEKK2 mutant | percent response, % at 10 µM | 5,900 compounds, 2% hits | AID 1893; in the data active means percent response mostly above about 71%, no sharp cut-off; inactive means mostly below about 38%;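 further: higher means compound restores mutant binding toward wildtype level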
MEKK3-MEK5 inh – confirmation of inhibitors of MEK5 binding to human MEKK3; shares compounds with MEKK3 PB1 HTS; bead flow cytometry, Alexa488-MEK5 binding to MEKK3; hits give low values; binding response (% of control), % at 10 µM; 5,900 compounds, 1.8% hits; AID 1894;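 active means binding response below 72% of control, or above a set upper limit, though filed actives all read lower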
Each line names hits and unclear results; the compound was inactive in the other large screens (follow-up assays come after a bar, where shown); [ ] = remark or other dose. Rows were chosen to be rich in hits. Some 4.1% of all compounds tested hit in one or more screens of this group.

Cc1ccccc1OCCNc1cc(N2CC(C)NC(C)C2)ccc1[N+](=O)[O-] (stereo not drawn)	FID counter 38.9, MEKK2 WT-MEK5 198.0 | MEKK2wt confirm inactive | MEKK2mut-MEK5 inactive | MEKK3-MEK5 inh inactive
O=S(=O)(c1ccccc1)n1ccc(-c2cnc(-c3ccccc3)s2)n1	MEKK3 PB1 HTS 129.0 | MEKK2wt confirm inactive | MEKK2mut-MEK5 inactive | MEKK3-MEK5 inh inactive
CSc1nnc2ccc(-c3ccccn3)nn12	MEKK3 PB1 HTS 64[inhibitor] | MEKK2wt confirm inactive | MEKK2mut-MEK5 inactive | MEKK3-MEK5 inh inactive
COc1ccc(C2=NN(C(=O)CSc3nc4ccccc4s3)C(c3ccc(OC)cc3)C2)cc1 (stereo not drawn)	MEKK3 PB1 HTS 148 | MEKK2wt confirm inactive | MEKK2mut-MEK5 inactive | MEKK3-MEK5 inh inactive
CSc1nnc(C)c(=O)n1COC(=O)c1ccc(S(=O)(=O)N(C)C)cc1	none
O=C(NCc1cccnc1)c1ccc(Br)o1	none (no result: FID counter, MEKK2 WT-MEK5, MEKK2 mut-MEK5, MEKK3 PB1 HTS, NS3 helicase inh)
CC(=O)c1ccc(NC(=O)CSc2nnc(-c3ccco3)c(-c3ccco3)n2)cc1	none
Cc1cccc(C)c1NCc1n[nH]c(=S)n1-c1ccccc1	none
Cn1c(Cn2c(C(F)(F)F)nc3ccccc32)nc2ccccc21	MEKK2 mut-MEK5 24.0 | MEKK2wt confirm inactive | MEKK2mut-MEK5 inactive | MEKK3-MEK5 inh inactive
O=C(/C(=C(\[O-])c1ccccc1)[n+]1ccc2ccccc2c1)c1ccccc1	MEKK3 PB1 HTS 128 | MEKK2wt confirm inactive | MEKK2mut-MEK5 inactive | MEKK3-MEK5 inh inactive
O=C(CNC1CCCCCC1)Nc1ccc(N2CCCC2)cc1	none (no result: MEKK2 WT-MEK5, MEKK2 mut-MEK5, MEKK3 PB1 HTS)
O=C1CCC([N+](=O)[O-])C(c2cc3c(cc2Br)OCO3)N1 (stereo not drawn)	MEKK3 PB1 HTS 156 | MEKK2wt confirm inactive | MEKK2mut-MEK5 inactive | MEKK3-MEK5 inh inactive
CN(c1ccccc1)S(=O)(=O)c1cccc(NC(=O)c2cc(=O)c3ccccc3o2)c1	none
O=C(Nc1ccc(N2CCOCC2)cc1)C1CCCCC1	MEKK3 PB1 HTS 82[inhibitor] | MEKK2wt confirm inactive | MEKK2mut-MEK5 inactive | MEKK3-MEK5 inh inactive
COc1ccc(NC(=O)CCSCCC(=O)Nc2ccc(OC)cc2OC)c(OC)c1	MEKK3 PB1 HTS 137 | MEKK2wt confirm inactive | MEKK2mut-MEK5 inactive | MEKK3-MEK5 inh inactive
CCCCCC(=O)Nc1cccc(C2=NOC3(C2)C[C@H](C(N)=O)N(C(=O)CCCCC)C3)c1 (stereo partly drawn)	none (no result: FID counter, NS3 helicase inh)
O=C(O)c1cccnc1SCc1ccc([N+](=O)[O-])cc1	none
CC1CN(C(=O)CCc2cc(C(C)(C)C)c(O)c(C(C)(C)C)c2)CC(C)O1 (stereo not drawn)	none
COC(=O)C1=C(C(=O)OC)[C@@H]2N(Cc3ccccc3)c3ccccc3[C@@]23C[C@@H](C(=O)OC)N(C(=O)NC(C)(C)C)C3=N1	none (no result: FID counter, NS3 helicase inh)
CC(C)(c1ccccc1)c1ccc(OCCCN2CCNCC2)cc1	MEKK2 WT-MEK5 150.0, T cruzi inh 64.3 | MEKK2wt confirm inactive | MEKK2mut-MEK5 inactive | MEKK3-MEK5 inh inactive
CN(C)CCCNc1cc(C(C)(C)C)nc2c(-c3ccc(Cl)cc3)cnn12	MEKK2 WT-MEK5 190 | MEKK2wt confirm 250 | MEKK2mut-MEK5 89 | MEKK3-MEK5 inh inactive
COc1c[nH]n(-c2ccccc2)c(=O)c1=O	none (no result: FID counter, MEKK2 WT-MEK5, MEKK2 mut-MEK5, MEKK3 PB1 HTS, NS3 helicase inh)
Cc1ccc(NC(=O)NNC(=O)c2cccs2)cc1	MEKK3 PB1 HTS 71.0[inhibitor] | MEKK2wt confirm inactive | MEKK2mut-MEK5 inactive | MEKK3-MEK5 inh inactive
OC(COc1ccc(CNCCc2ccccc2F)cc1)CN1CCCCC1 (stereo not drawn)	MEKK2 WT-MEK5 168, MEKK2 mut-MEK5 58 | MEKK2wt confirm inactive | MEKK2mut-MEK5 inactive | MEKK3-MEK5 inh inactive
O=C(C(=O)N1CCN(Cc2ccc3c(c2)OCO3)CC1)c1c[nH]c2ccccc12	none
CCc1ccc(N(CC(=O)Nc2ccccc2C(=O)N2CCOCC2)S(C)(=O)=O)cc1	none
CC(C)C(OC(=O)C1=Cc2ccccc2OC1)C(=O)NC1CCCC1 (stereo not drawn)	MEKK3 PB1 HTS 131.0 | MEKK2wt confirm inactive | MEKK2mut-MEK5 inactive | MEKK3-MEK5 inh inactive
COc1ccc(C(=O)C2CCCN(S(=O)(=O)c3ccccc3F)C2)c(C)c1 (stereo not drawn)	none
CC(C)CNC(=S)Nc1ccccc1F	none
COc1ccc(NC(=O)Nc2ccc3c(c2)OCO3)c(C)c1	none
CCOC(=O)c1ccc(N2C(=O)CC(NNC(=O)c3ccc(Br)s3)C2=O)cc1 (stereo not drawn)	none
CC(=O)Nc1nc(C)c(C(C)=O)s1	MEKK2 WT-MEK5 3.0[inhibitor], MEKK3 PB1 HTS 2.0[inhibitor] | MEKK2wt confirm inactive | MEKK2mut-MEK5 inactive | MEKK3-MEK5 inh inactive
Cc1noc(C)c1C(=O)Nc1nccs1	none
Cn1cccc1C(=O)OCc1ccc(C(C)(C)C)cc1	none
O=C(CCc1[nH]c2ccccc2c1Sc1ccccc1)NCCO	MEKK3 PB1 HTS 67[inhibitor] | MEKK2wt confirm inactive | MEKK2mut-MEK5 inactive | MEKK3-MEK5 inh inactive
CCC(C)N=C1SCC(C)(/C=N/O)S1 (stereo not drawn)	MEKK2 WT-MEK5 135.0, MEKK3 PB1 HTS 128.0 | MEKK2wt confirm inactive | MEKK2mut-MEK5 inactive | MEKK3-MEK5 inh inactive
CC(=O)N1CCc2cc(S(=O)(=O)CCC(=O)N3CCc4ccccc4C3)ccc21	MEKK2 WT-MEK5 22[inhibitor], MEKK3 PB1 HTS 17[inhibitor] | MEKK2wt confirm inactive | MEKK2mut-MEK5 inactive | MEKK3-MEK5 inh inactive
Cc1[nH]c2ccc(C(=O)OCC(=O)NC3(C#N)CCCCC3)cc2c1C	none (no result: FID counter, MEKK2 WT-MEK5, MEKK2 mut-MEK5, MEKK3 PB1 HTS, NS3 helicase inh)
COc1cc(O)c2c(c1)OC(C)(C)CC2=O	MEKK3 PB1 HTS 122 | MEKK2wt confirm inactive | MEKK2mut-MEK5 inactive | MEKK3-MEK5 inh inactive
Cc1ccc(-c2c[n+](CC(=O)Nc3nc(-c4ccc(F)cc4)cs3)c3n2CCC3)cc1	FID counter 44, MEKK2 WT-MEK5 226, MEKK2 mut-MEK5 76 | MEKK2wt confirm inactive | MEKK2mut-MEK5 76 | MEKK3-MEK5 inh inactive
COc1cc([N+](=O)[O-])ccc1NC(=O)CSc1n[nH]c(C(C)C)n1	none
